Measured values reported in ChEMBL document CHEMBL4613231 (Bioorg Med Chem, 2020).

Columns and labels:
[1] = target: T1, Tyrosyl-DNA phosphodiesterase 1 (Homo sapiens, UniProt Q9NUW8); test: Inhibition of TDP1 (unknown origin) using 5'-(5,6 FAM-AAC GTC AGG GTC TTC C- BHQ1)-3' as substrate measured for every 1 min by fluorescence based assay
Summary of the method: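 TDP1 buffer (50 mM Tris-HCl pH 8.0, 50 mM NaCl, 7 mM β-mercaptoethanol) with FAM/BHQ1 quenched biosensor at 50 nM final and inhibitor over a concentration range. Started by adding TDP1 (1.5 nM), 26 °C, fluorescence (Ex485/Em520) read every 1 min. Linear-phase slope compared with DMSO control, IC50 taken from concentration-response curves, at least three independent experiments.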

[2] = target: T1, Tyrosyl-DNA phosphodiesterase 1; test: Inhibition of TDP1 (unknown origin) using 5'-(5,6 FAM-AAC GTC AGG GTC TTC C- BHQ1)-3' as substrate measured after 20 mins by gel-based assay
Summary of the method: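 Reaction (200 μL) in TDP1 buffer (50 mM Tris-HCl pH 8.0, 50 mM NaCl, 7 mM β-mercaptoethanol) with FAM/BHQ1 biosensor oligo at 50 nM final and inhibitor at various concentrations. Started with TDP1 at 1.5 nM final, run 20 min at room temperature, stopped with loading buffer. Products separated by denaturing PAGE, scanned and quantified, and IC50 derived.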

[3] = (§1) Cytotoxicity against human T98G cells assessed as reduction in cell viability after 72 hrs by MTT assay; type: cell-based; conditions: T98G cells
Summary of the method: (§2)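 Cells plated at ~2000 per well, grown 24h at 37 °C in IMDM (5% CO2), then exposed to compounds at 1, 5, 20 and 100 µM for 72h. Viable cells quantified by colorimetric MTT test; CC50 taken as mean of three independent experiments.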

[4] = (§3) Cytotoxicity against human MCF7 cells assessed as reduction in cell viability after 72 hrs by MTT assay; type: cell-based; conditions: MCF7 cells; summary of the method: as §2
[5] = tested on: T98G; test: Cytotoxicity against human T98G cells at 1 uM after 72 hrs in presence of topotecan by MTT assay; type: cell-based
[6] = tested on: WI-38; test: Cytotoxicity against human WI38 cells at 1 uM after 72 hrs in presence of topotecan by MTT assay; type: cell-based; conditions: wi-38, 72 h
[7] = tested on: WI-38; test: (§4) Cytotoxicity against human WI38 cells assessed as reduction in cell viability after 72 hrs by MTT assay; type: cell-based; conditions: wi-38, 72 h; summary of the method: as §2
[8] = tested on: T98G; test: as §1; type: cell-based; conditions: t98g, 72 h; summary of the method: as §2
[9] = tested on: MCF7; test: as §3; type: cell-based; conditions: mcf7, 72 h; summary of the method: as §2
[10] = tested on: A549; test: Cytotoxicity against human A549 cells assessed as reduction in cell viability after 72 hrs by MTT assay; type: cell-based; conditions: a549, 72 h; summary of the method: as §2
[11] = as §4; type: cell-based, WI-38; conditions: WI-38 cells; summary of the method: as §2

T1 sequence (Q9NUW8 whole entry): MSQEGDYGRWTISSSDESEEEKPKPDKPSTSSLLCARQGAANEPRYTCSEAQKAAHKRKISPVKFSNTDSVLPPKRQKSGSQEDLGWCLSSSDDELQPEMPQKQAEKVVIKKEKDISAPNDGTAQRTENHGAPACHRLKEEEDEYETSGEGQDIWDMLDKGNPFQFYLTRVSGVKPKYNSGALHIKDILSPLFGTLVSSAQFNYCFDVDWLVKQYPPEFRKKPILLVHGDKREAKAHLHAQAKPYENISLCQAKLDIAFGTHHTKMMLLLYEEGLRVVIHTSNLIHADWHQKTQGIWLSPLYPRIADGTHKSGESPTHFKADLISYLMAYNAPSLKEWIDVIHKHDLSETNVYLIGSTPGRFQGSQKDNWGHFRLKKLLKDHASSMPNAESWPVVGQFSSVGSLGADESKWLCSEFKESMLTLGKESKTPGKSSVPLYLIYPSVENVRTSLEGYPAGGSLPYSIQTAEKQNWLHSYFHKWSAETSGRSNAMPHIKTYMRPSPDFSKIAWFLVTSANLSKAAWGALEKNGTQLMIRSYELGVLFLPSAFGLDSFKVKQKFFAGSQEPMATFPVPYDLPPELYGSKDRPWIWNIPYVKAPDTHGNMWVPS

Structure (SMILES)	IC50 [1]	also measured
O=C(COc1cc2oc(=O)cc(-c3ccccc3)c2cc1Cl)NC[C@H]1CC[C@H](C(=O)O)CC1	> 100000 nM	
Cc1c(CC(=O)N[C@@H](CSCc2ccccc2)C(=O)O)c(=O)oc2c(C)c3occ(-c4ccc(F)cc4)c3cc12	1060 nM	IC50 [2]: 1750 nM; CC50 at 72 h [3]: 66 µM; CC50 at 72 h [4]: 80 µM
Cc1c(CCC(=O)N[C@@H](CSCc2ccccc2)C(=O)O)c(=O)oc2cc3oc4c(c3cc12)CCCC4	15400 nM	
CC(C)OCCCNC(=O)c1cc2c([nH]c3ccccc32)c(-c2ccc3c(c2)OCO3)n1	3100 nM	
O=C(NCCc1c[nH]c2ccccc12)c1cc2c([nH]c3ccccc32)c(-c2ccc3c(c2)OCO3)n1	980 nM	
Cc1c(CC(=O)NC(Cc2ccc(Cl)cc2)C(=O)O)c(=O)oc2c(C)c3occ(-c4ccc(F)cc4)c3cc12 (configuration not stated)	850 nM	
COc1ccc(-c2cc(=O)oc3cc(OCC(=O)N[C@H](C(=O)O)c4ccccc4)ccc23)cc1	12900 nM	
O=c1cc(-c2cc3ccccc3oc2=O)c2ccc(OCc3c(Cl)cccc3Cl)cc2o1	99 nM	Activity [5]: Toxic; Activity [6]: Toxic; Activity [7]: Non-Toxic; Activity [8]: Non-Toxic; Activity [9]: Non-Toxic; Activity [10]: Non-Toxic
O=C(NCCC1=CCCCC1)c1cc2c([nH]c3ccccc32)c(-c2ccc3c(c2)OCO3)n1	1300 nM	
O=c1cc(-c2cc3ccccc3oc2=O)c2ccc(OCc3cccc4ccccc34)cc2o1	270 nM	
O=c1cc(-c2cc3ccccc3oc2=O)c2ccc(OCc3ccccc3Cl)cc2o1	280 nM	CC50 at 72 h [3]: 16 µM
Cc1c(Cc2ccccc2)c(=O)oc2cc(OCC(=O)N[C@@H](CSCc3ccccc3)C(=O)O)ccc12	3500 nM	
CCCc1cc(=O)oc2c(C)c(OCC(=O)NC(Cc3c[nH]c4ccc(O)cc34)C(=O)O)ccc12 (configuration not stated)	5600 nM	
COc1cccc2cc(-c3cc(=O)oc4cc(OCC(C)=O)ccc34)c(=O)oc12	7600 nM	
COc1cccc2cc(-c3cc(=O)oc4c(C)c(OCc5ccc(Cl)cc5)ccc34)c(=O)oc12	360 nM	Activity [5]: Toxic; Activity [6]: Toxic; CC50 at 72 h [11]: 60 µM; CC50 at 72 h [3]: 16 µM; CC50 at 72 h [4]: 17 µM
Cc1oc2c(C)c3oc(=O)c(CC(=O)NCC(=O)O)c(C)c3cc2c1-c1ccccc1	> 100000 nM	
CC(C)C[C@H](N)C(=O)N1CCC(C(=O)N[C@@H](Cc2ccccc2)C(=O)NCc2ccccc2F)CC1	> 100000 nM	
